Experimental data published in ChEMBL document CHEMBL4325846, “An investigation on 4-thiazolidinone derivatives as dual inhibitors of aldose reductase and protein tyrosine phosphatase 1B, in the search for potential agents for the treatment of type 2 diabetes mellitus and its complications” (Bioorg Med Chem Lett, 2018).
Active and inactive are the calls of the source. No cut-off for these calls is given here.

Tests used:
[1] = target: T1, Aldo-keto reductase family 1 member B1 (Homo sapiens, UniProt P15121); test: Inhibition of human recombinant aldose reductase expressed in Escherichia coli BL21 (DE3) pLysS assessed as reduction in NADPH oxidation using L-idose as substrate
[2] = target: T2, Tyrosine-protein phosphatase non-receptor type 1 (Homo sapiens, UniProt P18031); test: Inhibition of human full-length GST-fused PTP1B expressed in bacterial expression system using pNPP as substrate
T2 sequence (P18031 whole entry): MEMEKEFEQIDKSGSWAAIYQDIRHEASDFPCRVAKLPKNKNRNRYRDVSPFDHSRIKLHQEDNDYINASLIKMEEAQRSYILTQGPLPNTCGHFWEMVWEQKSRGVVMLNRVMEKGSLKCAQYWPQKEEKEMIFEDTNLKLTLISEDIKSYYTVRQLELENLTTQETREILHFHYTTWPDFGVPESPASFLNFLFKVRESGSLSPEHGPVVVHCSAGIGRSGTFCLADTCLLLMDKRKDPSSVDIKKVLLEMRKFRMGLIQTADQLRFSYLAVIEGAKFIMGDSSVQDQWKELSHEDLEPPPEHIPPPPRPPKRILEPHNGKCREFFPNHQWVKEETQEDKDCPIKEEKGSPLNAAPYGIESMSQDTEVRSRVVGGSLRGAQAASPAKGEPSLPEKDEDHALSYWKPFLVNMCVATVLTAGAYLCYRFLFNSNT
Summary of the method: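 Human recombinant PTP1B activity measured with p-nitrophenyl phosphate as substrate and sodium metavanadate as reference inhibitor. IC50 values are reported as mean ± S.E.M.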

[3] = target: T3, Tyrosine-protein phosphatase non-receptor type 1 (Homo sapiens) (UniProt P18031); test: Inhibition of human full-length GST-fused PTP1B expressed in bacterial expression system at 300 uM using pNPP as substrate relative to control
T3 sequence (whole entry): T2 sequence (P18031 whole entry)

[4] = target: T2, Tyrosine-protein phosphatase non-receptor type 1; test: Non-competitive inhibition of human full-length GST-fused PTP1B expressed in bacterial expression system assessed as dissociation constant of enzyme-inhibitor-substrate complex using pNPP as substrate by Michaelis-Menten plot analysis
Summary of the method: (§1)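 Human recombinant PTP1B with pNPP, rates measured over varied substrate levels at inhibitor 0–30 µM (steps of 10 µM, or 0/3/6/9 µM). Double-reciprocal plots were drawn, and secondary plots of Km/Vmax versus inhibitor concentration were used. Data are mean ± S.E.M. (n = 3).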

[5] = target: T1, Aldo-keto reductase family 1 member B1; test: Uncompetitive inhibition of human recombinant aldose reductase expressed in Escherichia coli BL21(DE3)pLysS assessed as dissociation constant of enzyme-inhibitor complex using L-idose as substrate by Morrison's plot analysis
Summary of the method: (§2)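 Purified human AR (7 mU) activity was measured across inhibitor concentrations at L-idose 2.1, 3.1, 4.1, 8.3 and 16.6 mM. Data were fitted to the Morrison equation to give Ki app at each substrate level. Ki app versus substrate was then fitted by nonlinear regression to a general tight-binding inhibition model.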

[6] = target: T2, Tyrosine-protein phosphatase non-receptor type 1; test: Non-competitive inhibition of human full-length GST-fused PTP1B expressed in bacterial expression system assessed as dissociation constant of enzyme-inhibitor complex using pNPP as substrate by Michaelis-Menten plot analysis; summary of the method: as §1
[7] = target: T3, Tyrosine-protein phosphatase non-receptor type 1 (Homo sapiens); test: Reversible inhibition of human full-length GST-fused PTP1B expressed in bacterial expression system using pNPP as substrate after 60 mins
Summary of the method: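 PTP1B was preincubated with a saturating inhibitor concentration for 60 min at 37°C. The mixture was then diluted in assay buffer and residual pNPP-hydrolysing activity was measured.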

[8] = target: T1, Aldo-keto reductase family 1 member B1; test: Reversible inhibition of human recombinant aldose reductase expressed in Escherichia coli BL21(DE3)pLysS assessed as enzyme activity recovery at 0.25 to 2 uM using L-idose as substrate relative to control; design: scale not given: the % may be the effect or the level left
[9] = target: T1, Aldo-keto reductase family 1 member B1; test: Uncompetitive inhibition of human recombinant aldose reductase expressed in Escherichia coli BL21(DE3)pLysS assessed as dissociation constant of enzyme-inhibitor-substrate complex using L-idose as substrate by Morrison's plot analysis; summary of the method: as §2
[10] = target: T2, Tyrosine-protein phosphatase non-receptor type 1; test: Mixed non-competitive inhibition of human full-length GST-fused PTP1B expressed in bacterial expression system assessed as assessed as dissociation constant of enzyme-inhibitor complex using pNPP as substrate by double reciprocal plot analysis
Summary of the method: (§3)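 Human recombinant PTP1B with pNPP. Rates were measured over varied substrate levels at inhibitor 0, 2, 4 and 6 µM. […] Data are mean ± S.E.M. (n = 3).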

[11] = target: T2, Tyrosine-protein phosphatase non-receptor type 1; test: Mixed non-competitive inhibition of human full-length GST-fused PTP1B expressed in bacterial expression system assessed as assessed as dissociation constant of enzyme-inhibitor-substrate complex using pNPP as substrate by double reciprocal plot analysis; summary of the method: as §3

Row | IC50 [1] | IC50 [2] | Compound | further results
1 | 0.078 µM | – | COc1cccc(/C=C2\SC(=S)N(CC(=O)O)C2=O)c1 | –
2 | 0.364 µM | 63.8 µM | O=C(O)CN1C(=O)S/C(=C\c2ccc(OCCc3ccccc3)cc2)C1=O | –
3 | 0.053 µM | 43.1 µM | O=C(O)CN1C(=O)/C(=C/c2cccc(OCc3ccccc3)c2)SC1=S | –
4 | 0.052 µM | 56 µM | O=C(O)CN1C(=O)/C(=C/c2ccc(OCc3ccccc3)cc2)SC1=S | –
5 | 0.06 µM | 63.9 µM | O=C(O)CN1C(=O)/C(=C/c2ccc(Oc3ccccc3)cc2)SC1=S | –
6 | 0.194 µM | – | NC(=O)COc1ccc(/C=C2\SC(=S)N(CC(=O)O)C2=O)cc1 | inhibition [3]: 10%
7 | 0.104 µM | 49.4 µM | O=C(O)CN1C(=O)/C(=C/c2ccc(OCCc3ccccc3)cc2)SC1=S | –
8 | 0.323 µM | 151 µM | COc1cc(/C=C2\SC(=O)N(CC(=O)O)C2=O)ccc1OCc1ccccc1 | –
9 | 0.04 µM | 54.1 µM | COc1cc(/C=C2\SC(=S)N(CC(=O)O)C2=O)ccc1OCc1ccccc1 | –
10 | 0.025 µM | 86.8 µM | O=C(O)CN1C(=O)/C(=C/c2cccc(Oc3ccccc3)c2)SC1=S | –
11 | 0.056 µM | 32.5 µM | O=C(O)CN1C(=O)/C(=C/c2cccc(OCCc3ccccc3)c2)SC1=S | Ki [4]: 12 µM; Ki [5]: > 0.3 µM; Ki [6]: 12 µM; inhibition [7]: Active; Activity [8]: 70%; Ki [9]: 0.0062 µM
12 | 0.064 µM | 716 µM | NC(=O)COc1cccc(/C=C2\SC(=S)N(CC(=O)O)C2=O)c1 | –
13 | 0.125 µM | 171 µM | O=C(O)CN1C(=O)/C(=C/C=C/c2ccccc2)SC1=S | –
14 | 0.139 µM | 679 µM | COc1ccc(/C=C2\SC(=S)N(CC(=O)O)C2=O)cc1OCC(N)=O | –
15 | 0.228 µM | 378 µM | COc1cc(/C=C2\SC(=S)N(CC(=O)O)C2=O)ccc1OCC(N)=O | –
16 | 0.276 µM | 12.4 µM | O=C(O)CN1C(=O)S/C(=C\c2cccc(OCCc3ccccc3)c2)C1=O | Ki [4]: 13.1 µM; Ki [5]: > 0.5 µM; Ki [6]: 13.1 µM; inhibition [7]: Active; Activity [8]: 70%; Ki [9]: 0.016 µM
17 | 1.41 µM | 10.6 µM | COc1cc(/C=C2\S/C(=N\c3ccccc3)N(CC(=O)O)C2=O)ccc1OCc1ccccc1 | Ki [10]: 7.6 µM; Ki [11]: 40.6 µM
